Screens as filed in PubChem BioAssay.
Cneo AK release: causes C. neoformans cell lysis. adenylate kinase release luminescence, 4 h; normalised: neutral wells 0, clomiphene wells 100. lysis activity, % at 15 µM. AID 651654. 360,000 compounds, 0.2% hits;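 active means mean lysis activity across replicates of at least 80%, whatever share of replicates individually reach that level; inactive means mean lysis activity below 80%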
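Schedule: static 4 h at 37 °C with compound, 1 h detection; system: C. neoformans cells; benchmarks: Clomiphene as positive control; buffer or medium: fresh YPD medium; measure: luminescence rise reflecting yeast cell lysis; measured by: luminescent adenylate kinase detection reagent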
Efflux pump inh: inhibitors of Candida antifungal efflux pumps expressed in yeast | S. cerevisiae Candida pump triplex, Nile Red efflux | 330,000 compounds, 0.44% hits | AID 485275 | inhibition, % at 10 µM;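 active means plate passing quality check with inhibition over a set limit, or well fluorescence over plate mean plus 4 SD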;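 further: Nile Red retained in pooled yeast measured as flow cytometry median fluorescence; 0% = buffer negative control and 100% = Enniatin B positive control; higher means more Nile Red kept so more efflux inhibition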
C2C12 statin: suppressors of simvastatin-induced myotoxicity in C2C12 myotubes. ATP luminescence, 48 h; scaled: DMSO 0, geranylgeraniol control 100. rescue of ATP level, % at 7.49 µM. 330,000 compounds, 0.78% hits. AID 602340;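 active means mean ATP rescue above about 67%, or every replicate alone reaching that limit, limit read from the data, passing the limit was not always enough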;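 further: myotubes were challenged with 10 µM simvastatin during compound exposure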
Mot1-301 SUMO: blocks SUMOylation pathway, rescuing yeast Mot1-301 growth; 320,000 compounds, 1% hits; growth rescue, % at 18.8 µM; S. cerevisiae Mot1-301 growth rescue, ATP luminescence, 38.5C; percent above DMSO median, 100 means doubled;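 active means every valid replicate shows activation above 250% relative to neutral control wells; inactive means the rest, any valid replicate at or below 250%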;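 further: OY570 slx delta 5 strain wells were the positive control but not used for scaling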
Mot1 SUMO dose: yeast SUMO pathway inhibition in dose response; growth activity, percent, % at 42 µM; 2,300 tested, under 10 active; S. cerevisiae Mot1-301 galactose growth, ATP luminescence, 24 h; -100 = growth of slx-deleted rescue strain; shares compounds with Mot1-301 SUMO;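 active means Signal drops as the depositor expects, and the fitted half-maximal dose is no more than ten times the top valid tested dose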;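 further: more negative values mean stronger growth rescue toward the control strain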
An asterisk follows results filed as active; ! = a repeat was not active; [ ] = dose if it differs, or a comment. This is a sample that favours compounds with a hit; in the whole collection about 1.8% have one here.

`CC1(C)C(C=C(Cl)Cl)C1C(=O)OCc1cccc(Oc2ccccc2)c1` (centres undefined) gave Cneo AK release -1, Efflux pump inh 0, C2C12 statin 2, Mot1-301 SUMO 463* and Mot1 SUMO dose 1.
For O=C(O)Cc1ccc2ccc3ccccc3c2c1 the results were Cneo AK release 2, Efflux pump inh 0, C2C12 statin -10 and Mot1-301 SUMO -1.
`Cc1nc2ccc(NC(=O)c3ccc(S(=O)(=O)N4CCOCC4)cc3)cc2s1` gave Cneo AK release 1, Efflux pump inh 0, C2C12 statin -23, Mot1-301 SUMO active and Mot1 SUMO dose 0.
Screening CN(C(=O)c1cccc(NC(=O)Cc2ccc(NC(=O)C3CCCN(C(=O)C4CCC4)C3)cc2)c1)C1CCC1 (centres undefined) returned Cneo AK release 1 and C2C12 statin 4.
For CC(C)[C@H](C)NC(=O)N(C)C[C@@H]1OCc2ccccc2-c2c(n(C)c3ccccc23)C(=O)N([C@@H](C)CO)C[C@@H]1C the results were Cneo AK release -1 and C2C12 statin 34.
`CCOc1ccc(/C=N/NC(=O)c2ccc(CSc3nc4ccccc4[nH]3)cc2)cc1` gave Efflux pump inh 0, Mot1-301 SUMO 508* and Mot1 SUMO dose 0.
Cc1ccc(C)c(-n2nnnc2SCC(=O)Nc2c(C)n(C)n(-c3ccccc3)c2=O)c1 was read as Cneo AK release 1, Efflux pump inh 0, Mot1-301 SUMO 377* and Mot1 SUMO dose 0.
For Oc1cccc(/C=N/N2CCN(c3ccccn3)CC2)c1 the results were Cneo AK release -1, Efflux pump inh 0, Mot1-301 SUMO 547* and Mot1 SUMO dose 0[21 µM].
`COc1ccc(S(=O)(=O)Nc2ccc3c(c2)C(=O)N([C@@H](C)CO)C[C@H](C)[C@H](CN(C)Cc2ccc4c(c2)OCO4)OCCCC[C@@H](C)O3)cc1` gave Cneo AK release 3 and C2C12 statin 11.
For Cc1ccccc1S(=O)(=O)N[C@@H]1CC[C@H](CCNS(=O)(=O)c2cccc(F)c2)O[C@H]1CO the results were Cneo AK release 90* and C2C12 statin 2.
Screening Cc1ccc(-n2c3c(cc(C(=O)NCc4ccco4)c2=O)C(=O)CC(C)(C)C3)cc1 returned Cneo AK release -2, Efflux pump inh 0, C2C12 statin 0 and Mot1-301 SUMO -5.
Screening C=C[C@H]1C(C(=O)OCC)=CC[C@@H](c2ccccc2)N1S(=O)(=O)c1ccc(C)cc1 returned Cneo AK release 1 and C2C12 statin 0.
Screening Cc1ccc(CNC(=O)CN(CCc2ccccc2)S(C)(=O)=O)cc1 returned Efflux pump inh 0 and Mot1-301 SUMO 14.
For O=C(COC(=O)Cc1cccs1)Nc1cccc(S(=O)(=O)N2CCOCC2)c1 the results were Efflux pump inh 0 and Mot1-301 SUMO 11.
Screening CN1CCN(C(=O)CN(Cc2ccc(Cl)cc2)S(C)(=O)=O)CC1 returned Cneo AK release -1, Efflux pump inh 0, C2C12 statin 1 and Mot1-301 SUMO 16.
For Oc1ccc(/C=N/N2CCN(c3ccccn3)CC2)cc1 the results were Cneo AK release -1, Efflux pump inh 0, C2C12 statin -5 and Mot1-301 SUMO 200.
O=C(C1CCC(CNc2c(N3CCCCC3)c(=O)c2=O)CC1)N1CCN(C2CCCCC2)CC1 (centres undefined) was read as Cneo AK release -1, Efflux pump inh 0, Mot1-301 SUMO 499* and Mot1 SUMO dose 1.
For Cc1ccccc1C(=O)NNC(=S)Nc1cccc(C(F)(F)F)c1 the results were Cneo AK release -5, Efflux pump inh 1, C2C12 statin -1, Mot1-301 SUMO 405* and Mot1 SUMO dose 0.
For COc1ccccc1NC(=O)c1ccc(-n2ccnc2)c([N+](=O)[O-])c1 the results were Cneo AK release 1, Efflux pump inh 0, C2C12 statin 3, Mot1-301 SUMO 513* and Mot1 SUMO dose 0.
`COC(=O)C1CCN(C(=O)COC(=O)CNS(=O)(=O)c2ccc(SC)c([N+](=O)[O-])c2)CC1` gave Cneo AK release 1, Efflux pump inh 0, C2C12 statin 1 and Mot1-301 SUMO 360.
CC(c1ccccn1)N(CCN(C)C)C(=S)Nc1cccc(F)c1 (centres undefined) was read as Cneo AK release 0, Efflux pump inh 0, C2C12 statin -6, Mot1-301 SUMO 436* and Mot1 SUMO dose 0.
`Cc1cnc(=O)[nH]c1SCC(=O)c1ccc(F)cc1` gave Cneo AK release -3, Efflux pump inh 0, C2C12 statin 10, Mot1-301 SUMO 436* and Mot1 SUMO dose 0.
C[C@@H]1CN([C@H](C)CO)C(=O)CCCn2cc(nn2)CO[C@@H]1CN(C)C(=O)Nc1ccccc1F was read as C2C12 statin 4.
Cc1ccccc1C(=O)NN(C)c1nc2ccccc2nc1C(F)(F)F was read as Cneo AK release 0, Efflux pump inh 0, C2C12 statin 0, Mot1-301 SUMO active and Mot1 SUMO dose 1.
Cc1c(C(=O)N2CCN(c3ccc(F)cc3)CC2)sc2ncnc(N3CCN(c4ccccn4)CC3)c12 was read as Cneo AK release 9, Efflux pump inh 0, C2C12 statin -54 and Mot1-301 SUMO 24.
CCOC(=O)c1c(C=O)c(C)n(Cc2ccc(Cl)cc2)c1C was read as Efflux pump inh 0.
For O=[N+]([O-])c1ccc2nc[nH]c2c1 the results were Cneo AK release -4 and C2C12 statin 5.
`CC(C)(C)n1nnnc1C(c1ccc(Cl)cc1)N(Cc1cccnc1)Cc1ccco1` (centres undefined) gave Efflux pump inh 0, C2C12 statin -13, Mot1-301 SUMO 437* and Mot1 SUMO dose -1.
For Cc1ccc(N2C(=O)CC(C)CC2=O)cc1 the results were Cneo AK release -1, Efflux pump inh 0, C2C12 statin 1 and Mot1-301 SUMO -24.
`CCOC(=O)c1c(C)[nH]c(C(=O)COC(=O)c2ccncc2)c1C` gave Cneo AK release 3, Efflux pump inh 0, Mot1-301 SUMO active and Mot1 SUMO dose 0.
CCn1c(SCC(=O)NC2CCCCC2)nnc1C(C)NC(=O)c1ccccc1F (centres undefined) was read as Cneo AK release 1, Efflux pump inh 0, C2C12 statin 3, Mot1-301 SUMO active and Mot1 SUMO dose 1.
Screening Cc1ccccc1NC(=O)c1ccccc1NC(=O)c1ccco1 returned Cneo AK release 5, Efflux pump inh 0, Mot1-301 SUMO 402* and Mot1 SUMO dose 1.
Screening O=C(Nc1ccc(Cl)cc1)C1=Cc2ccccc2OC1 returned Efflux pump inh 0, C2C12 statin -15, Mot1-301 SUMO 594* and Mot1 SUMO dose -3.
Screening O=c1c2ccccc2nc(SCc2ccc(F)cc2Cl)n1CCCN1CCOCC1 returned Efflux pump inh 0, C2C12 statin 31 and Mot1-301 SUMO 186.
CCCCCCCCCCOC(=O)Cn1c(COc2ccc(OC)cc2)[n+](C)c2ccccc21 was read as Cneo AK release 8, Efflux pump inh 0, C2C12 statin -11, Mot1-301 SUMO 563*! and Mot1 SUMO dose -2.
Screening Cc1c(C(=O)N2CCCCC2)c(S(=O)(=O)Nc2cccc(Br)c2)c(C)n1C returned Cneo AK release 0, Efflux pump inh 0, C2C12 statin 1 and Mot1-301 SUMO 0.
For Cc1ccc(C(C(=O)Nc2ccc3c(c2)OCO3)N(C)C(=O)Cc2c[nH]c3ccccc23)cc1 (centres undefined) the results were Efflux pump inh 0, Mot1-301 SUMO 756* and Mot1 SUMO dose 0.
